Laboratory results as given in publication PMC4530033 (Journal of immunology (Baltimore, Md. : 1950), 2015).

Tests used:
[1] = tested on: LS411N-5FU-R and SW620-5FU-R cells; experiment: Sensitization to FasL-induced apoptosis; type: cell-based, human; conditions: sublethal doses plus FasL, 24h
[2] = tested on: LS411N-5FU-R and SW620-5FU-R cells; experiment: Fas expression; type: cell-based, human; conditions: 20 nM, 2 days
Summary of the method: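 Cells were cultured with or without 20 nM test compound for 2 days. Surface Fas was measured by flow cytometry with a Fas-specific mAb against an IgG isotype control, quantified as MFI (mean, SD). Fas mRNA in SW620-5FU-R was measured by real-time RT-PCR.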

[3] = Mouse serum liver enzyme profiles; type: in vivo; conditions: at the efficacious dose (1 mg/kg i.v.); preliminary assays
[4] = tested on: metastatic human CRC cells; experiment: Cell growth / viability; type: cell-based
LS411N and SW620 cells [5] = experiment: Global H3K9 methylation by Western blot of histone acidic extracts; type: cell-based, human; conditions: 2 days
Summary of the method: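 Cells were exposed to test compound at several concentrations for 2 days. Lysis buffer was 20 mM Tris-HCl pH 8, 150 mM NaCl, 5 mM EDTA, 0.5% NP-40 with protease inhibitors, for 30 min. After centrifugation the pellet went into 0.1M HCl on ice for 30 min. The acid extract was neutralised with Tris-HCl pH 9.0, blotted for H3K9me2/H3K9me3, and reprobed for total H3 as normaliser.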

LS411N and SW620 cells [6] = experiment: BNIP3 promoter DNA methylation by methylation specific-PCR; type: cell-based, human; conditions: 3 days
Summary of the method: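 Cells were exposed to test compound at several concentrations for 3 days. Methylation status of the BNIP3 promoter CpG island was then assessed by methylation-specific PCR, with separate primers for the unmethylated and methylated forms.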

DNMT3a = DNMT3a (Homo sapiens, UniProt Q9Y6K1); experiment: DNMT enzymatic activity in vitro; type: biochemical; conditions: recombinant DNMT3a; 10-dose, 3-fold serial dilutions starting at 10 μM
Summary of the method: (§1)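 Recombinant human enzyme with ³H-S-adenosylmethionine as substrate. Test compound was run at 10 doses, 3-fold serial dilution from 10 μM. […] Activity was plotted against concentration and IC50 fitted by curve regression. Three independent assays used three compound lots.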

[7] = tested on: LS411N-5FU-R and SW620-5FU-R cells; experiment: Sensitization to Drozitumab-induced apoptosis; type: cell-based, human; conditions: verticillin A 20 nM, Drozitumab 500 ng/ml, 24h
Summary of the method: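 Cells were given test compound (20 nM), drozitumab (500 ng/ml) or both for 24 h. Floating and adherent cells were pooled and stained with Annexin V and PI, then read by flow cytometry. % apoptotic death = % Annexin V⁺PI⁺ of treated minus untreated control (mean, SD).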

[8] = tested on: SW620-5FU-R and LS411N-5FU-R cells; experiment: Cell surface DR4 and DR5 expression by flow cytometry; type: cell-based, human; conditions: 2 days
Summary of the method: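 Cells were plated at 1×10^5 per well and exposed to 0, 20 or 50 nM test compound. They were then stained with anti-DR4 (TRAIL-R1) or anti-DR5 (TRAIL-R2) antibodies and analysed by flow cytometry.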

DNMT1 = DNMT1 (Homo sapiens, UniProt P26358); experiment: DNMT enzymatic activity in vitro; type: biochemical; conditions: recombinant DNMT1; 10-dose, 3-fold serial dilutions starting at 10 μM
Summary of the method: as §1

DNMT3b = DNMT3b (Homo sapiens, UniProt Q9UBC3); experiment: DNMT enzymatic activity in vitro; type: biochemical; conditions: recombinant DNMT3b; 10-dose, 3-fold serial dilutions starting at 10 μM
Summary of the method: as §1

SW620 and SW480 cells = experiment: ChIP analysis of the FAS promoter region; type: cell-based, human; conditions: 2 days
Summary of the method: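 Cells (SW620 given 50 nM test compound for H3K9me3 and RNA Pol II; SW480 and SW620 for H3K9ac) treated 2 days. ChIP followed the kit manufacturer's protocol with anti-H3K9me3, anti-H3K9ac or anti-RNA Pol II, and IgG as the negative control. The FAS promoter ChIP 1 region was read by semi-quantitative PCR and by real-time PCR, against 2 ng genomic DNA set at 1.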

Sequence of DNMT3a (Q9Y6K1 whole entry, looked up, species assumed): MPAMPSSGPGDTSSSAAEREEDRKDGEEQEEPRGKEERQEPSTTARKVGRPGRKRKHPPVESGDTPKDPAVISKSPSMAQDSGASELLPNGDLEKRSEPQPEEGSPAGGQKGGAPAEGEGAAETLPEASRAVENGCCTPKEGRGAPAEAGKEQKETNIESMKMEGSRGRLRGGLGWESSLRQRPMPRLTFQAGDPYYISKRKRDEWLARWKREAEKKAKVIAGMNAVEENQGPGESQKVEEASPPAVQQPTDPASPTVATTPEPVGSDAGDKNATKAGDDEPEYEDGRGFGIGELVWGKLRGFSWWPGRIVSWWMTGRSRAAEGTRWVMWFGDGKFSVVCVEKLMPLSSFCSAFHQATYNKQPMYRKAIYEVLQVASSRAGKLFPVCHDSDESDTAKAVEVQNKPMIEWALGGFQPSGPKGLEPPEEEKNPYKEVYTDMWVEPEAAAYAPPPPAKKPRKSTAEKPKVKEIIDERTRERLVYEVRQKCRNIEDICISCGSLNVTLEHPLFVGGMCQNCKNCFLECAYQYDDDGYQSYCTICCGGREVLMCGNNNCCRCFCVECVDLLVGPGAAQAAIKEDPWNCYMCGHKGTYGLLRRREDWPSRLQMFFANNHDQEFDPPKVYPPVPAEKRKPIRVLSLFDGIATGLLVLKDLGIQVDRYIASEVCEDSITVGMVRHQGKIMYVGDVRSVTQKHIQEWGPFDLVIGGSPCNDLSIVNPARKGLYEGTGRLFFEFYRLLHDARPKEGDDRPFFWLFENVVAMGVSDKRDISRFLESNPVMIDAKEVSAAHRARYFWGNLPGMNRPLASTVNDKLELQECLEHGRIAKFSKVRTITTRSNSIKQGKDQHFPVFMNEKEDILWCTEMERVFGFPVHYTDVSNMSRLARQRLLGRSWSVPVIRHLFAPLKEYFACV
Sequence of DNMT1 (P26358 whole entry, species assumed): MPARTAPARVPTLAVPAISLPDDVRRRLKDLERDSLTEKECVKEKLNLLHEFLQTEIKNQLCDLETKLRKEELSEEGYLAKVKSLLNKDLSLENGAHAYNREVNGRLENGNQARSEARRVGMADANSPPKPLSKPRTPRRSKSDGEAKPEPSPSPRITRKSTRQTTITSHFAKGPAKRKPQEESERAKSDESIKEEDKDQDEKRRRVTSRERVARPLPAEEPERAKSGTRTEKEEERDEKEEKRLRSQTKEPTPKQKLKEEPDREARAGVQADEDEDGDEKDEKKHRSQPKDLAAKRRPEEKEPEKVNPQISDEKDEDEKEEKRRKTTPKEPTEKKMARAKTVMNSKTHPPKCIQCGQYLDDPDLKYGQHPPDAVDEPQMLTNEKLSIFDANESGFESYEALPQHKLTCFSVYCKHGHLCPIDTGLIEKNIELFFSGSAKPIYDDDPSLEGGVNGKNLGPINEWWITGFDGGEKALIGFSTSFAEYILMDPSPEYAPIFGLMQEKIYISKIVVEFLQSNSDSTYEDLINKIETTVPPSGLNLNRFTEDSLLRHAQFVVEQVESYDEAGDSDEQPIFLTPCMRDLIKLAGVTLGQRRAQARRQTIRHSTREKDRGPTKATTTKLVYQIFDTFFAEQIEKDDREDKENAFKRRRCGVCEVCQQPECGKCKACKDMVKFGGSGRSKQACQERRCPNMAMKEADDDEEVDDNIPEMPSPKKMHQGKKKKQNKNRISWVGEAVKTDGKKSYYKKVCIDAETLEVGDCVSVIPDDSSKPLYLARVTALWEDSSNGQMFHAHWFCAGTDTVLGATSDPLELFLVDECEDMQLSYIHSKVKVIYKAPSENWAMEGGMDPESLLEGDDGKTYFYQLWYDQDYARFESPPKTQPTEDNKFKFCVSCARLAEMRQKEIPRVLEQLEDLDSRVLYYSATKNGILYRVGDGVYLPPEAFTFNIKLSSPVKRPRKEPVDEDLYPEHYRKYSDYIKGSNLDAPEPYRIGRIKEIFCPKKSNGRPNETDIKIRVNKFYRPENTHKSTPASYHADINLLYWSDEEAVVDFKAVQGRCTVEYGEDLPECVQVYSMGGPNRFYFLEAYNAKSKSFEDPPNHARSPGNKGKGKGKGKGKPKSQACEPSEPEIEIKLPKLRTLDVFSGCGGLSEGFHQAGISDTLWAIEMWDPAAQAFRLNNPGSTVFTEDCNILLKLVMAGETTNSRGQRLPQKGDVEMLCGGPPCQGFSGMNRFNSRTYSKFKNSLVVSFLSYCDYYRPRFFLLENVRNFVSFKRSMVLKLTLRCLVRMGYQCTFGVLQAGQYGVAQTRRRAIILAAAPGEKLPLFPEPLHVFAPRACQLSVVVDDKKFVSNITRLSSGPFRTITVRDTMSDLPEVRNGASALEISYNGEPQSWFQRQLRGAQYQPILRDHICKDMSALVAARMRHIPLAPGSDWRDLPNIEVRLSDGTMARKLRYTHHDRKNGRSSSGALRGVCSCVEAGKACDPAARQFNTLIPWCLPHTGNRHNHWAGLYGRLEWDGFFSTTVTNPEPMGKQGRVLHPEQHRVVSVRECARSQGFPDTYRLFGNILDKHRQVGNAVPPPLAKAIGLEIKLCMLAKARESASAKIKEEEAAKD

Row | SMILES | sensitization of tumor cells to FasL-induced apoptosis [1] | cell surface Fas receptor level ([2]; LS411N-5FU-R and SW620-5FU-R cells, flow cytometry) | Fas mRNA level ([2]; SW620-5FU-R cells, real time RT-PCR) | liver toxicity [3] | sensitivity of 5-FU-resistant human CRC cells to verticillin A ([4]; 5-FU-resistant cells versus parent cell lines (Fig. S2B)) | dose effective in suppression of metastatic human CRC cell growth ([4]; relatively high dose) | H3K9me2 and H3K9me3 levels (LS411N and SW620 cells [5]) | DNA demethylation of the BNIP3 promoter region (LS411N and SW620 cells [6]) | effect on DNMT3a enzymatic activity (DNMT3a) | cell sensitivity to Drozitumab [7] | DR4 expression [8] | DR5 expression level [8] | effect on DNMT1 enzymatic activity (DNMT1) | effect on DNMT3b enzymatic activity (DNMT3b) | H3K9ac level in the FAS promoter region (SW620 and SW480 cells; SW480 cells) | H3K9me3 level in the FAS promoter region (SW620 and SW480 cells; SW620 cells, 50 nM) | RNA Pol II level in the FAS promoter region (SW620 and SW480 cells; SW620 cells, 50 nM) | H3K9ac level in the FAS promoter region (SW620 and SW480 cells; SW620 cells, increase)
1 | Nc1ncn([C@H]2C[C@H](O)[C@@H](CO)O2)c(=O)n1 [decitabine] | to a small degree |  |  |  |  |  |  |  |  |  |  |  |  |  |  |  |  | 
2 | CN1C(=O)[C@]23SS[C@@]1(C)C(=O)N2[C@H]1Nc2ccccc2[C@@]1([C@@]12c4ccccc4N[C@@H]1N1C(=O)[C@@]4(C)SS[C@]1(C(=O)N4C)[C@H]2O)[C@@H]3O [Verticillin A, verticillin A] | significantly greater efficacy than either decitabine or vorinostat | significantly increased | significantly increased | minimal liver toxicity | as sensitive to verticillin A as the parent cell lines | 100 nM | diminished | did not result in DNA demethylation | no inhibitory effect | significantly increased | did not alter | increased | no inhibitory effect | no inhibitory effect | dramatically increased | decreased | did not identify an increase | at a low degree
3 | O=C(CCCCCCC(=O)Nc1ccccc1)NO [vorinostat] | to a small degree |  |  |  |  |  |  |  |  |  |  |  |  |  |  |  |  | 
